Experimental data gathered from unrelated publications.
Protocols differ between the studies behind these lines.
Target: Mitogen-activated protein kinase 6 (MAPK6, Homo sapiens, UniProt Q16659)

CC(=O)C1=C(C)N(c2cccc(C(F)(F)F)c2)C(=O)N[C@@H]1c1ccc(C#N)nc1
remaining binding (cell-free assay; competition with immobilised ligand; 1 µM): 75.8%

C[C@H]1CCN(c2nccc(-c3cnn4ncccc34)n2)C1
remaining binding (binding; 1 µM): 83%

FC(F)(F)Oc1cccc(-c2cnc3ccc(-c4ccncc4)nn23)c1
remaining binding (cell-free assay; competition with immobilised ligand; 5 µM): 91%

N[C@@H]1CCN(c2nccc(-c3cnn4ncccc34)n2)C1
remaining binding (binding; 1 µM): 100%

Cn1nc(C(=O)NCc2ccc(C(=O)O)cc2)cc1-c1ccc2[nH]ccc2c1
remaining binding (cell-free assay; competition with immobilised ligand; 0.1 µM): 100%

Cc1cnc(Nc2ccc(C(=O)N3CCC(N4CCCC4)CC3)cc2)nc1-c1cc2ccccc2s1
remaining binding (binding; competition with immobilised ligand; 1 µM): 0.1%

c1cnn2ncc(-c3ccnc(N4CCC45COC5)n3)c2c1
remaining binding (binding; 1 µM): 92%

O=C(NCCCN1CCOCC1)c1ccc(Nc2ncc(Cl)c(-c3ccc(Cl)s3)n2)cc1
remaining binding (binding; competition with immobilised ligand; 1 µM): 0.05%

C[C@@H](c1ccc(-n2cnc3c(N)ncnc32)cc1)N1CCc2nn(C)c(Cc3ccccc3)c2C1=O
remaining binding (binding; competition with immobilised ligand; 0.1 µM): 93%

CC1CCCN1c1nccc(-c2cnn3ncccc23)n1 (stereo not shown)
remaining binding (binding; 1 µM): 89%

COc1cnc(Nc2cccc(S(N)(=O)=O)c2)nc1N1CCN(c2ccccc2)CC1
remaining binding (binding; competition with immobilised ligand; 1 µM): 100%

O=C(c1ccc(Nc2ncc(Cl)c(-c3ccc(Cl)s3)n2)cc1)N1CCC(N2CCCC2)CC1
remaining binding (binding; competition with immobilised ligand; 1 µM): 0%

C[C@@H](c1cccc(C#N)c1)n1cc(Cl)cc(C(N)=O)c1=N
remaining binding (cell-free assay; competition with immobilised ligand; 1 µM): 100%

COc1cnc(Nc2cccc(S(N)(=O)=O)c2)nc1N1CCN(c2ccccc2)C(=O)C1
remaining binding (binding; competition with immobilised ligand; 1 µM): 100%

C[C@@]1(Cc2ccc(C#N)cc2)C(=O)N(c2cc(Cl)cc(Cl)c2)c2ncc(C(=O)NC3(c4nc(C5CCC5)no4)CC3)n21
remaining binding (cell-free assay; competition with immobilised ligand; 1 µM): 100%

CN(C)c1nccc(-c2cnn3ncccc23)n1
remaining binding (binding; 1 µM): 100%

CCCCN(CCCC)C(=O)CN1C[C@H](c2cc(OC)c3c(c2)OCO3)[C@@H](C(=O)O)[C@@H]1CC(C)(C)CCC
remaining binding (cell-free assay; competition with immobilised ligand; 1 µM): 100%

O=C(Nc1c[nH]nc1C(=O)NC1CCNCC1)c1cc(F)cc(F)c1
remaining binding (binding; competition with immobilised ligand; 1 µM): 89%

COc1ccnn2ncc(-c3ccnc(N(C)C)n3)c12
remaining binding (binding; 1 µM): 85%

CN(C)c1ncnc(-c2ccc3nc(Nc4cc(CN5CCN(C(=O)CC(F)(F)F)CC5)ccn4)[nH]c3c2)c1Cl
remaining binding (cell-free assay; competition with immobilised ligand; 1 µM): 100%

CN(CCCC(F)(F)F)c1nccc(-c2cnn3ncccc23)n1
remaining binding (binding; 1 µM): 90%

Cc1nc(C2CCN(C(=O)c3ccc(OC(F)(F)F)cc3N)CC2)c2ncc(N3CCN(C)CC3)cc2n1
remaining binding (cell-free assay; competition with immobilised ligand; 1 µM): 100%
